Bioassay records as filed in PubChem.
A1 inh: inhibitors of the anti-apoptotic protein A1, read as caspase activation | MEF A1-2A-BIM cells, Caspase-Glo 3/7 luminescence, 3 h; percent of clofoctol response, vehicle zero | caspase activation, % (concentration not given with the values) | 330,000 compounds, 0.066% hits | AID 2462;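 active = over half of replicate activation scores above 10%, or exactly half above 10 with the replicate mean above 10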
UPR XBP1 act: adaptive UPR (XBP1) activation; CHO-XBP1 luciferase reporter, IRE1-XBP1 UPR activation, luminescence; percent of tunicamycin response, DMSO as zero; activation, % at 20 µM; 330,000 compounds, 0.33% hits; AID 463104;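 active = versus positive control, 20 µM dose yields 30% or more activation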;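 also: 100% = tunicamycin at 10 µg/mL and 0% = DMSO only wells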
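Test system: CHO-XBP1 luciferase reporter cells | Buffer or medium: Serum-containing F12 medium, 10% FBS | Schedule: 6 h compound exposure at 37 °C, 5% CO2 | Detection: Steady-Glo luciferase glow luminescence, 10 min after reagent addition | Read-out basis: Activation, % of tunicamycin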
UPR CHOP act: apoptotic UPR (CHOP) activation | 330,000 compounds, 0.34% hits | activation, % at 10 µM | CHO-CHOP luciferase reporter, luminescence; percent of tunicamycin response over DMSO baseline | AID 449763;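 active = at 10 µM dose, activation of 40% or more, normalized to positive control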;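 also: 100% = tunicamycin at 10 µg/mL and 0% = DMSO alone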
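Assay system: CHO cells with stable CHOP pathway luciferase reporter; Buffer or medium: F12 plus 10% serum; Times: 16-18 h cell attachment, then 6 h compound exposure, 37 °C; Signal: luciferase luminescence; Read-out basis: percent activation relative to tunicamycin control; Control set: tunicamycin high control, DMSO low control.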
CHOP inhibitor: inhibitors of CHOP induction in ER stress response; CHO-K1 CHOP-promoter luciferase, tunicamycin-induced, 15-18 h; inhibition, % at 10 µM; 220,000 compounds, 3.8% hits; AID 2732;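 active = compounds that reduced the stress-induced luciferase reporter signal by more than about 70% of percent inhibition, limit read from the data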;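 also: 0% = tunicamycin plus vehicle and 100% = wells without tunicamycin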
* marks the source's active call; other numbers are inactive results; x = no result given. This is one part of a sample in which hits are shown more often than they occur.

SMILES	A1 inh	UPR XBP1 act	UPR CHOP act	CHOP inhibitor
COc1c(F)c(F)c(C(=O)Nc2ccc(-c3nc4ccccc4[nH]3)cc2)c(F)c1F	-1	-1	1	83*
Cc1cc(C(=O)CCC(=O)NCC2COc3ccccc3O2)c(C)s1 (stereo not drawn)	0	-1	2	x
O=C(/C=C\c1ccccc1)Nc1ccc(NC(=O)c2ccco2)cc1	1	-2	0	95*
CCn1c(=O)cc(OCC(=O)N2CCc3ccccc32)c2ccccc21	x	x	x	85*
C=CCN1C(=O)N(c2ccc(F)cc2)C(=O)C1CC(=O)Nc1ccc(Cl)cc1 (stereo not drawn)	0	-1	0	-8
O=C(Nc1ccccc1)N(C1=NCCC1)c1ccc(OC(F)F)cc1	0	-1	1	81*
CC(=O)c1c(C)[nH]c(C(=O)COc2cc(C)ccc2C(C)C)c1C	0	-4	4	83*
CCN(CC)C(=O)C1CCCN(Cc2ccc(F)c(F)c2)C1 (stereo not drawn)	0	-1	-1	86*
Cc1cc(N2CCN(c3ccc(F)cc3)CC2)nc2cc(O)ccc12	0	3	0	82*
COC(=O)c1ccc2c(=O)n(Cc3ccc(C(=O)NC4CCCC4)cc3)c(=S)[nH]c2c1	1	12	4	85*
Cc1ccc(-c2cn3cccnc3n2)cc1NC(=O)c1ccc(Br)o1	1	-2	0	55
O=C(NCc1ccccc1Cl)c1ccc(NC2=NC3CS(=O)(=O)CC3S2)cc1 (stereo not drawn)	1	-3	-1	x
Cc1ccc(NC(=S)NNC(=S)NC2CCCCC2)cc1	1	1	1	18
COc1cccc(CNC(=O)c2ccc(C)c(NC3=NC4CS(=O)(=O)CC4S3)c2)c1 (stereo not drawn)	x	-1	0	x
Cc1ccccc1N(CC(=O)NCC1CCCO1)C(=O)CNS(=O)(=O)c1ccc(F)cc1 (stereo not drawn)	0	-3	2	x
Cc1ccc(C)c(N=Cc2cc3c(cc2[N+](=O)[O-])OCO3)c1	0	4	3	81*
O=S(=O)(Nc1ccc(N=Nc2ccccc2)cc1)c1ccccc1	1	-1	1	95*
OC(CNCc1ccc(F)cc1)(c1ccc(F)cc1)c1ccc(F)cc1	0	-1	-1	72*
CC1CCCC(C)N1C(=O)c1ccc(S(=O)(=O)NCc2ccco2)cc1 (stereo not drawn)	0	1	0	x
COc1ccc(-c2onc3ccc(Cl)cc23)cc1	0	2	3	79*
CC(Sc1nc(-c2ccccc2)cc(C(F)(F)F)n1)C(=O)N1CCCC1 (stereo not drawn)	-1	0	0	92*
CCN(CC)CCN(C(=O)c1cc2c(ccc3ccccc32)oc1=O)c1nc2cc3c(cc2s1)OCCO3	7.2*	210*	19	x
CCOC(=O)C1CCCN(S(=O)(=O)c2ccc(F)c(C(=O)Nc3ccc(F)c(F)c3)c2)C1 (stereo not drawn)	0	-1	0	76*
Cc1nn(Cc2ccccc2)c(C)c1/C=N/NC(=O)CNc1cccc(C(F)(F)F)c1	0	0	-2	70*
CCc1ccc(NC(=O)c2nc(S(=O)(=O)Cc3ccccc3)ncc2Cl)cc1	11*	-10	-11	x
SMILES	A1 inh	UPR XBP1 act	UPR CHOP act	CHOP inhibitor
CSc1ccccc1NC(=O)CSCc1ccc(Br)cc1	0	0	-1	51
CC1CCN(C(=O)COC(=O)CCCN2C(=O)c3cccc4cccc(c34)C2=O)CC1	-1	-2	2	x
CCOc1cc(-c2c(C#N)c(N)nc3c2CCCC3C)ccc1O (stereo not drawn)	-1	3	2	56
O=C(CN1C(=O)/C(=C\C=C\c2ccccc2)SC1=S)Nc1ccc(F)cc1	0	-2	4	89*
Cc1cccc(-c2noc(CCCC(=O)NC3CCCC3)n2)c1	1	-7	-2	x
COc1ccc2cc([C@H](C)C(=O)N(C)Cc3ccccc3N3CCCC3)ccc2c1	0	4	0	x
Cc1ccc2c(CN3CCN(S(=O)(=O)/C=C/c4ccccc4)CC3)cc(=O)oc2c1	1	-3	2	23
O=c1[nH]c(=O)n(Cc2ccco2)c2c1C(C(F)(F)F)(C(F)(F)F)N=C(C1CCCCC1)N2	0	-2	-3	10
CCOC(=O)C(NC(=O)Nc1ccccc1)(OCC)C(F)(F)F (stereo not drawn)	0	-3	-1	-1
O=C1N/C(=C/c2ccc(Br)s2)C(=O)N1c1ccccc1	-1	3	1	96*
CCOC(=O)C1=C(C)NC(=S)NC1c1ccc(-c2ccc(Cl)cc2)o1 (stereo not drawn)	0	-1	1	72*
O=C(Cn1c(C2CC2)nc2ccccc2c1=O)Nc1ccc(Br)cc1	1	-3	-1	84*
CCS(=O)(=O)c1ncc(Cl)c(C(=O)Nc2ccc(S(=O)(=O)N3CCC(C)CC3)cc2)n1	42*	-11	-11	x
CCOC(=O)C1CCN(C(=O)Cn2nc(C)n3cccc3c2=O)CC1	0	-2	-1	x
Cn1c(=O)c(C(=O)Nc2ccccc2S(N)(=O)=O)c(O)c2ccccc21	0	0	1	56
CCOc1cccc(-c2nnc3sc(COc4ccc(C)cc4)nn23)c1	-1	-3	0	70*
CC(C)Cn1cc(C(=O)NCc2cccs2)c2c3ccccc3n(C)c2c1=O	-1	-3	-1	94*
COC(=O)[C@@]1(Cc2ccccc2)[C@H]2C(=O)N(Cc3ccccc3)C(=O)[C@H]2[C@H]2CN=C(SCC3CC3)N21	x	-2	3	x
COc1ccc(NC(=O)c2ccc(NC(=O)c3cccs3)cc2)cc1	-1	7	1	x
COc1cc(OCc2ccccc2)c(C(=O)/C=C/c2ccc3c(c2)OCO3)c(OC)c1OC	1	1	1	x
Oc1ccc(/C=N/N(c2ccccc2)c2ccccc2)c(O)c1O	0	-7	5	x
c1ccc(-c2cc(-c3ccncc3)nc3ccc4ccccc4c23)cc1	0	2	2	89*
CCOC(=O)c1c(NC(=O)CSc2ncnc3ccccc23)sc(C(C)=O)c1C	0	-2	2	75*
Cc1cccc(NC(=O)c2nc[nH]c2C(=O)NCCCNC(=O)c2[nH]cnc2C(=O)Nc2cccc(C)c2)c1	-1	9	10	x
COc1ccc2[nH]c3c4c(ccc3c2c1)C(=O)C=CC4=O	x	-12	-6	89*
C(=N\Nc1nc2ccccc2[nH]1)/c1ccccn1	x	x	x	85*
O=C(CN1C(=O)C2CC=CCC2C1=O)Nc1nc(-c2ccc(F)c(F)c2)cs1 (stereo not drawn)	0	-5	1	x
CCCCOc1ccc(C2/C(=C(/O)c3ccc4c(c3)CC(C)O4)C(=O)C(=O)N2CCCN2CCOCC2)cc1OC (stereo not drawn)	-1	-4	-1	x
